Screening results (PubChem BioAssay)
SIRT5 block – SIRT5 desuccinylase inhibitors, primary screen, biochemical, fluorescence imaging, single point, set 5; NAD-dependent protein deacylase sirtuin-5, mitochondrial (Homo sapiens), Q9NXA8; Purified SirT5, succinyl-peptide AMC, trypsin-coupled fluorescence; inhibition, % at 15 µM; 330,000 compounds, 1.1% hits; AID 652115, 2013; in the data active = inhibition above about 15%
Target sequence (Q9NXA8 whole entry, looked up): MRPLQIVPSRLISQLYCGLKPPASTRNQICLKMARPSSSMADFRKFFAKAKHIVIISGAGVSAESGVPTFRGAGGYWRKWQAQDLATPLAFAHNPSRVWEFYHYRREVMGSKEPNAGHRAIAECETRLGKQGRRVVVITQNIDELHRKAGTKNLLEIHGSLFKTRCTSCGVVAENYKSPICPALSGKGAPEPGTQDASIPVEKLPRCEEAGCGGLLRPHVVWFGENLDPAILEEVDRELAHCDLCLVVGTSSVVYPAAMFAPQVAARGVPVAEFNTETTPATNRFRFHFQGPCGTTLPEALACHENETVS
PGC1a acetyl inh – inhibitors of PGC1a acetylation signal, primary screen, cell-based, U2OS, AlphaScreen, inhibitor mode. AlphaScreen anti-acetyl-lysine; with virally co-expressed GCN5 acetyltransferase. inhibition, % at 15.6 µM. 350,000 compounds, 0.17% hits;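 active = every replicate shows inhibition of at least 40%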
S100A4 MyoIIA – inhibitors of S100A4-myosin IIA peptide binding, primary screen, biochemical, fluorescence polarization, TAMRA-MyoIIA peptide | 360,000 compounds, 0.14% hits | Protein S100-A4 (Homo sapiens), P26447 | inhibition, % at 10.7 µM;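 active = mean inhibition of at least 70% across replicates, with every replicate also reaching that level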
Target sequence (P26447 whole entry, looked up): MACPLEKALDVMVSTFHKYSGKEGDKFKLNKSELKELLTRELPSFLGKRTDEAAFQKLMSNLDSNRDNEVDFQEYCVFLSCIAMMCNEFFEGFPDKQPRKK
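Material: human S100A4 monomer with TAMRA-labelled myosin IIA peptide; buffer or medium: HEPES pH 7.2 with CaCl2, KCl, NaCl, DTT, Triton; compound dosing: one concentration per compound; schedule: 5 min incubation before reading; benchmarks: neutral control DMSO, positive control TFP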
Ecoli rRNA inh – reduced GFP signal of wild-type E. coli, primary screen, bacterial rRNA inhibitor project, GFP/RFP fluorescence, OD600, single point; E. coli WT GFP vs humanized-ribosome RFP mutants, 24 h; hits give low values; DMSO median 0, no signal -100; GFP signal change (wild-type ribosome), % (test concentration not listed); 350,000 compounds, 1.6% hits; AID 720706, 2013;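 active = significant combined selectivity score with lowered wild-type GFP, culture density cut under 30%, mutant RFP and density less affected; inactive = any of these conditions unmet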
Cneo AK release – Cryptococcus neoformans cell lysis inducers, primary screen, AK release luminescence, single concentration | 360,000 compounds, 0.2% hits | C. neoformans lysis, adenylate kinase release luminescence, 4 h; normalised: neutral wells 0, clomiphene wells 100 | lysis activity, % at 15 µM;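 active = mean lysis activity across replicates of at least 80%, whatever share of replicates individually reach that level; inactive = mean lysis activity below 80%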
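Test system: log-phase Cryptococcus neoformans yeast cells. Input: 5 × 10^6 yeast cells/mL. Medium: fresh YPD growth medium. Doses: single dose. Incubation: static 4 h at 37 °C with compound, 1 h detection. Measured by: luminescent adenylate kinase detection reagent. Read-out: signal increase indicating cell lysis. Benchmarks: Clomiphene.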
Statin myotox sup – suppressors of statin myotoxicity in C2C12 myotubes, primary screen, cell-based, single point, plate reader | 330,000 compounds, 0.78% hits | AID 602340, 2012 | C2C12 myotubes + simvastatin, ATP luminescence, 48 h; scaled: DMSO 0, geranylgeraniol control 100 | rescue of ATP level, % at 7.49 µM;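 active = mean ATP rescue above about 67%, or every replicate alone reaching that limit, limit read from the data, passing the limit was not always enough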;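 note: myotubes were challenged with 10 µM simvastatin during compound exposure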
Of the large screens only hits and unclear results are named; the others gave an inactive call. Hits are enriched below; roughly 3% of the tested compounds scored in any of these assays.

C[C@@H](NC(=O)C[C@H]1C=C[C@@H](NC(=O)C2CCC2)[C@H](CO)O1)c1ccccc1	S100A4 MyoIIA 101 (no result: PGC1a acetyl inh)
C[C@@H]1CN([C@H](C)CO)C(=O)c2cc(C#CC3CCCCC3)cnc2O[C@@H]1CN(C)S(=O)(=O)c1cccc(F)c1	none
COc1ccc(S(=O)(=O)Nc2ccc3c(c2)C(=O)N([C@H](C)CO)C[C@@H](C)[C@H](CN(C)Cc2ccccc2)OCCCC[C@H](C)O3)cc1	none (no result: SIRT5 block, S100A4 MyoIIA, Statin myotox sup)
COc1ccc(C2=Nn3c(nnc3-c3ccccc3F)SC2)cc1OC1CCCC1	SIRT5 block 20
CN(C)C(=O)[C@H]1[C@H](CO)[C@H]2Cn3c(ccc(-c4ccc(F)cc4)c3=O)[C@@H]1N2CCc1ccccc1	SIRT5 block 21.8
CO[C@@H]1CN(C)C(=O)c2ccc(NC(=O)c3ccccn3)cc2OC[C@@H](C)N(Cc2ccccn2)C[C@H]1C	none (no result: SIRT5 block, S100A4 MyoIIA, Ecoli rRNA inh)
O=C(C[C@@H]1CC[C@H]2[C@@H](COC[C@H](O)CN2C(=O)c2ccncc2)O1)NC1Cc2ccccc2C1	none
Cc1ccc(-n2ccc(=O)c(-c3ccnc(SCc4cccc(Cl)c4)n3)n2)cc1	Statin myotox sup 84 (no result: SIRT5 block, S100A4 MyoIIA, Ecoli rRNA inh)
O=C(Cc1ccccn1)NCC[C@H]1CC[C@@H](NC(=O)Nc2ccc(C(F)(F)F)cc2)[C@@H](CO)O1	PGC1a acetyl inh 101.6
Cc1noc(C)c1-c1ccc(C(=O)Nc2cccc(C(F)(F)F)c2)c2occc12	SIRT5 block 19
CCN1[C@@H]2c3ccc(-c4ccccc4)c(=O)n3C[C@H]1[C@H](CO)[C@H]2C(=O)NCc1ccccc1	none (no result: PGC1a acetyl inh)
Cn1c(SCCOc2ccccc2F)nc2ccccc2c1=O	Ecoli rRNA inh -28 (no result: PGC1a acetyl inh, Cneo AK release, Statin myotox sup)
O=C(Nc1ccnn1C1CCN(C2CCCC2)CC1)c1ccccc1Cl	SIRT5 block 27
COc1ccccc1C(=O)Nc1ccc2c(c1)OC[C@H](C)N(C(C)=O)C[C@H](C)[C@H](OC)CN(C)C2=O	Cneo AK release 101
CCOC(=O)c1cnc2c(c(C)nn2C)c1Oc1ccccc1F	Ecoli rRNA inh -32 (no result: Cneo AK release, Statin myotox sup)
CO[C@@H]1CN(C)C(=O)c2ccc(NC(=O)C3CC3)cc2OC[C@H](C)N(Cc2ccc(F)cc2)C[C@H]1C	Cneo AK release 86 (no result: PGC1a acetyl inh)
CCC(=O)N1CC(=O)N2[C@@H](CO)[C@H](c3ccc(C#CC(C)C)cc3)[C@@H]2C1	none (no result: SIRT5 block, PGC1a acetyl inh, S100A4 MyoIIA, Cneo AK release, Statin myotox sup)
Cc1ccc(C(=O)Nc2ncc([N+](=O)[O-])s2)cc1	Ecoli rRNA inh -52.0
COC(=O)c1c2oc(c1C(=O)OC)C(=O)N[C@H](Cc1ccccc1)Cn1cc(nn1)[C@H](Cc1ccccc1)NC(=O)N[C@H](CO)CC2	none (no result: PGC1a acetyl inh, Ecoli rRNA inh, Statin myotox sup)
COc1cccc(-c2ccc([C@H]3[C@H](CO)N4CCCCN(CC5CC5)C[C@@H]34)cc2)c1	S100A4 MyoIIA 127
CC[n+]1c(/C=C/C=C/N(C(C)=O)c2ccccc2)sc2cc(OC)ccc21	S100A4 MyoIIA 199 (no result: PGC1a acetyl inh, Cneo AK release, Statin myotox sup)
Cc1ccc(S(=O)(=O)N[C@H]2CC[C@@H](CC(=O)NCc3ccccc3F)O[C@@H]2CO)cc1	none
O=C(NC1CCC1)[C@H]1[C@H](CO)[C@H]2Cn3c(ccc(C4=CCCC4)c3=O)[C@@H]1N2CC1CC1	none (no result: PGC1a acetyl inh)
Cc1nc(-c2cccc(NC(=O)c3ccc(Cl)c(S(=O)(=O)N4CCCC4)c3)c2)cs1	none
COCC#Cc1ccc2c(c1)O[C@H](CN(C)S(=O)(=O)c1ccc(OC)cc1)[C@H](C)CN([C@H](C)CO)S2(=O)=O	Cneo AK release 87
CO[C@@H]1CN(C)C(=O)c2cc(NC(=O)C3CCOCC3)ccc2OC[C@@H](C)N(C(=O)C2CCOCC2)C[C@H]1C	none (no result: PGC1a acetyl inh)
COc1ccc(NC(=O)N[C@@H]2CC[C@@H](CCNC(=O)c3cc(Cl)cc(Cl)c3)O[C@@H]2CO)cc1	none
C[C@@H]1CCCCO[C@H](CN(C)Cc2ccccc2)[C@H](C)CN([C@H](C)CO)C(=O)c2cc(NC(=O)c3ccccc3)ccc2O1	none (no result: SIRT5 block, S100A4 MyoIIA, Statin myotox sup)
CC(C)CC#Cc1cnc2c(c1)C(=O)N([C@@H](C)CO)C[C@@H](C)[C@H](CN(C)Cc1ccccc1C(=O)O)O2	none
OC(CSc1ccccc1Cl)CN1CCN(c2ccccc2F)CC1 (stereo not drawn)	none (no result: SIRT5 block, S100A4 MyoIIA, Ecoli rRNA inh)
Cc1cc(/C=N/n2cnnc2)c(C)n1-c1ccc(Cl)cc1Cl	Statin myotox sup 97 (no result: SIRT5 block, S100A4 MyoIIA, Ecoli rRNA inh)
CCCCCC1CC(CC(=O)O)C(=O)O1 (stereo not drawn)	Statin myotox sup 119.3 (no result: SIRT5 block, S100A4 MyoIIA, Ecoli rRNA inh)
O=C1C=CCCN1C(=O)/C=C/c1cccc(Br)c1	PGC1a acetyl inh 46.4 (no result: Ecoli rRNA inh, Statin myotox sup)
C[C@@H]1CN([C@@H](C)CO)C(=O)c2cc(NS(=O)(=O)c3cccs3)ccc2O[C@@H](C)CCCCO[C@@H]1CN(C)C(=O)Nc1ccc2c(c1)OCO2	none
CCN(CC(=O)NC(C)(C)C)Cc1nc2c(Br)cc(Br)cc2c(=O)[nH]1	Ecoli rRNA inh -29 (no result: Cneo AK release, Statin myotox sup)
C[C@@H]1CN([C@@H](C)CO)C(=O)Cc2cc(NS(=O)(=O)c3cccs3)ccc2O[C@@H]1CN(C)C(=O)Nc1ccccc1	none
C[C@@H]1CCCCO[C@@H](CN(C)Cc2ccc(C(F)(F)F)cc2)[C@H](C)CN([C@@H](C)CO)C(=O)c2cc(NC(=O)c3ccccc3)ccc2O1	none (no result: Statin myotox sup)
COc1ccc(S(=O)(=O)N(C)C[C@H]2OCCCC[C@@H](C)Oc3ccc(NC(=O)CCC(F)(F)F)cc3C(=O)N([C@H](C)CO)C[C@H]2C)cc1	none (no result: Statin myotox sup)
O=C(Oc1ccc(Oc2ccccc2)cc1)N1CCC(O)CC1	SIRT5 block 34 (no result: PGC1a acetyl inh)
CNC(=O)COC(=O)c1cc(-c2ccccc2)nn1-c1ccccc1	Ecoli rRNA inh -27.1
Cc1ccc(S(=O)(=O)N[C@H]2CC[C@H](CCNC(=O)c3ccc4c(c3)OCO4)O[C@H]2CO)cc1	SIRT5 block 103.2
N#Cc1ccc(-c2ccc([C@@H]3[C@H]4CN(S(=O)(=O)c5ccccc5)CCCCN4[C@H]3CO)cc2)cc1	none (no result: Statin myotox sup)
COc1ccc(C#Cc2ccc([C@H]3[C@H](CO)N4C(=O)CN(C(=O)c5cccnc5)C[C@@H]34)cc2)cc1	SIRT5 block 37 (no result: Cneo AK release, Statin myotox sup)
COc1ccccc1-c1nn(-c2ccccc2)cc1C(=O)N1CCc2ccccc2C1	none
COc1ccc(S(=O)(=O)Nc2ccc3c(c2)C(=O)N([C@H](C)CO)C[C@@H](C)[C@@H](CN(C)C(=O)C2CCCCC2)OCCCC[C@H](C)O3)cc1	none (no result: Statin myotox sup)
O=C(Cc1ccccc1)N[C@H]1C=C[C@H](CC(=O)N2CCOCC2)O[C@@H]1CO	none
C[C@H]1CN([C@@H](C)CO)S(=O)(=O)c2ccc(/C=C/c3ccccc3)cc2O[C@H]1CN(C)C(=O)C1CC1	SIRT5 block 15.1
C[C@H](CO)N1C[C@H](C)[C@@H](CN(C)CC2CCCCC2)Oc2ncc(C#C[C@@H](C)O)cc2C1=O	none
COc1ccc2[nH]c3c(NCCCOC(C)C)ncnc3c2c1	none (no result: PGC1a acetyl inh, Cneo AK release, Statin myotox sup)
